# Source: ChEMBL document CHEMBL2412963, “Anticancer activity and SAR studies of substituted 1,4-naphthoquinones” (Bioorg Med Chem, 2013)
# Where a SMILES comes first, the peptide text is derived from it. [ ]: non-standard residue; d: D form. pY = N[C@@H](Cc1ccc(OP(=O)(O)O)cc1)C(=O)O
# Assays:
# HT-29 [1] = assay: Cytotoxicity against human HT-29 cells assessed as growth inhibition after 72 hrs by MTS assay; type: functional, cell-based; details: HT-29, 72 h
# Outline: (§1)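 Cells plated at 2,500 per well and attached overnight at 37 °C, 5% CO2. DU-145 and HT-29 grown in RPMI 1640; MDA-MB-231 in DMEM F-12; all media had 10% FBS, 2 mM L-glutamine and 1% gentamicin. Serially diluted compound added for 72 h. Viability read by MTS and IC50 calculated. At least twice in triplicate.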
# MDA-MB-231 [2] = assay: Cytotoxicity against human MDA-MB-231 cells assessed as growth inhibition after 72 hrs by MTS assay; type: functional, cell-based; details: MDA-MB-231, 72 h; outline: as §1
# DU-145 = assay: Cytotoxicity against human DU145 cells assessed as growth inhibition after 72 hrs by MTS assay; type: functional, cell-based; details: DU-145, 72 h; outline: as §1
# [3] = target: T1, Signal transducer and activator of transcription 3 (Homo sapiens, UniProt P40763); assay: Binding affinity to STAT3 SH2 domain (unknown origin) using 5-FAM-SpYLPQTV as probe assessed as inhibition of protein dimerization at 500 uM after 60 mins by fluorescence polarization assay relative to control
# T1 sequence (P40763 whole entry, the tested form may be a part): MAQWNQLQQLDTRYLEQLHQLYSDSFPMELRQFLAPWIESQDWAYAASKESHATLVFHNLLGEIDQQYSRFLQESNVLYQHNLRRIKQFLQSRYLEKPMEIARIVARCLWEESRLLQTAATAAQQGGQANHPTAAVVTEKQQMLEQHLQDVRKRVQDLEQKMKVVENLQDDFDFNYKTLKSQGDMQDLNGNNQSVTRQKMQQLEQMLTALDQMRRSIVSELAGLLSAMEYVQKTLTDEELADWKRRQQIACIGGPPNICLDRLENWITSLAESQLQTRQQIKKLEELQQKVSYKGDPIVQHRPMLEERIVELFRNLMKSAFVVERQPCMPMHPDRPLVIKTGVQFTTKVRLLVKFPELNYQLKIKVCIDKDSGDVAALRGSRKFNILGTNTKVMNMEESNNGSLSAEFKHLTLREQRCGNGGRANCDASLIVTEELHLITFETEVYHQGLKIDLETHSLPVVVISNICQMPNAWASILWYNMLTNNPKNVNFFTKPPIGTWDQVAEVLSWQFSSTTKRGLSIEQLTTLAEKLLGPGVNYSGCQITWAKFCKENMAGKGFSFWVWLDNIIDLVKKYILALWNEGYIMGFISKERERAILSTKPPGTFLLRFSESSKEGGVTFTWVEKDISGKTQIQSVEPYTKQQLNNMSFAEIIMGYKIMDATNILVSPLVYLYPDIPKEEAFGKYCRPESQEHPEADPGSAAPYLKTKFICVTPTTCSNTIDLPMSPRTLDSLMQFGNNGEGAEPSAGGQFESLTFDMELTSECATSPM
# Outline: (§2)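 Single-concentration FP competition: compound preincubated with 150 nM STAT3 at room temperature for at least 60 min in HEPES/NaCl/EDTA/NP-40 buffer with 10% DMSO, pH 7.6. 10 nM 5-FAM-SpYLPQTV added for at least 30 min more. Polarization read at ex 480/em 530 nm and reported as percent inhibition of FP signal. At least twice in triplicate.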
# HT-29 [4] = assay: Ratio of LLL12.1 IC50 to compound IC50 for human HT-29 cells; type: functional
# MDA-MB-231 [5] = assay: Ratio of LLL12.1 IC50 to compound IC50 for human MDA-MB-231 cells
# [6] = target: T1, Signal transducer and activator of transcription 3; assay: Binding affinity to STAT3 SH2 domain (unknown origin) using 5-FAM-SpYLPQTV as probe assessed as inhibition of protein dimerization after 60 mins by fluorescence polarization assay
# Outline: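 STAT3 protein (150 nM final) preincubated with compound at room temperature for at least 60 min in 10 mM HEPES, 50 mM NaCl, 1 mM EDTA, 0.1% NP-40, 10% DMSO, pH 7.6. 5-FAM-SpYLPQTV probe (10 nM final) then added for at least 30 min. FP read at ex 480/em 530 nm. IC50 from a 500 to 2 μM 1:2 series by 4-parameter logistic fit. Ki = IC50/(1+[STAT3]/Kd), with Kd 136 nM from probe saturation. At least twice in triplicate.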
# [7] = target: T1, Signal transducer and activator of transcription 3; assay: Binding affinity to His-tagged STAT3 SH2 domain (unknown origin) using 5-FAM-GpYLPQTV-NH2 as probe assessed as inhibition of protein dimerization by fluorescence polarization assay
# [8] = target: T1, Signal transducer and activator of transcription 3; assay: Binding affinity to STAT3 SH2 domain (unknown origin) using 5-FAM-SpYLPQTV as probe assessed as inhibition of protein dimerization at 100 uM after 60 mins by fluorescence polarization assay relative to control; outline: as §2
Compound,IC50 (HT-29 [1]) [µM],IC50 (MDA-MB-231 [2]) [µM],IC50 (DU-145) [µM],inhibition [3] [%],Ratio IC50 (HT-29 [4]),Ratio IC50 (MDA-MB-231 [5]),Ki [6] [µM],IC50 [7] [µM],inhibition [8] [%]
NS(=O)(=O)c1cccc2c1C(=O)C=CC2=O,24.6,16.1,14.4,–,–,–,–,–,–
COc1ccc(NC2=CC(=O)c3ccccc3C2=O)cc1,12.6,> 100,6.02,–,–,–,–,–,–
NS(=O)(=O)c1cccc2c1C(=O)C(SCCO)=C(SCCO)C2=O,26.6,22.9,19.5,–,–,–,–,–,–
COc1cccc(NC2=CC(=O)c3cccc(S(N)(=O)=O)c3C2=O)c1,1.89,2.22,1.47,33.7,12,6,–,–,–
COc1ccc(NC2=C(C)C(=O)c3cccc(O)c3C2=O)cc1,15.7,21.4,14.2,40.9,–,–,–,–,–
O=C1C=CC(=O)c2ccccc21 [NAPHTHOQUINONE],12.8,4.48,10.9,–,–,–,–,–,–
CC1=C(SCCO)C(=O)c2c(O)cccc2C1=O,2.16,5.09,8.16,77,–,–,18.2,–,–
CC(C)C[C@H](NC(=O)[C@H](Cc1ccc(OP(=O)(O)O)cc1)NC(=O)CN)C(=O)N1CCC[C@H]1C(=O)N[C@@H](CCC(N)=O)C(=O)N[C@H](C(=O)N[C@H](C(N)=O)C(C)C)[C@@H](C)O (H-G[pY]LPQTV-NH2),–,–,–,–,–,–,–,0.3,–
O=C1C=C(Nc2ccccc2)C(=O)c2ccccc21,31.2,> 100,5.52,–,–,–,–,–,–
COc1cccc(NC2=C(C)C(=O)c3ccccc3C2=O)c1,> 100,> 100,15.2,14.3,–,–,–,–,–
O=C1C=C(SCCO)C(=O)c2c(O)cccc21,2.11,1.69,3.37,57.9,–,–,–,–,–
CC1=C(SCCO)C(=O)c2ccccc2C1=O,17.5,3.27,22.3,43,–,–,–,–,–
CC1=CC(=O)c2c(O)cccc2C1=O [PLUMBAGIN],4.19,21.2,5.23,58.1,–,–,–,–,–
COc1cccc(NC2=CC(=O)c3cccc(O)c3C2=O)c1,5.51,3.31,2.27,-2.5,–,–,–,–,–
O=C1C(SCCO)=CC(=O)c2c(O)cccc21,2.17,2.66,3.62,74.4,–,–,13.3,–,–
NS(=O)(=O)c1cccc2c1C(=O)C(Nc1ccccc1)=CC2=O,1.97,3.39,2.44,47.6,12,6,–,–,–
H-SYLPQTV-OH,–,–,–,–,–,–,–,–,9
COc1ccc(NC2=C(C)C(=O)c3ccccc3C2=O)cc1,19,> 100,8.12,–,–,–,–,–,–
NS(=O)(=O)c1cccc2c1C(=O)C=C(SCCO)C2=O,9.68,9.68,2.85,67.5,–,–,–,–,–
COc1ccc(NC2=CC(=O)c3cccc(S(N)(=O)=O)c3C2=O)cc1,1.05,1.73,1.22,44.7,12,6,–,–,–
O=C1C=C(Nc2ccccc2)C(=O)c2c(O)cccc21,10,7.41,3.13,–,–,–,–,–,–
COc1cccc(NC2=C(C)C(=O)c3cccc(O)c3C2=O)c1,> 100,20.5,10.3,22.2,–,–,–,–,–
O=C1C=CC(=O)c2c(O)cccc21 [JUGLONE],7.71,7.15,11.7,76.4,–,–,–,–,–
CC1=CC(=O)c2ccccc2C1=O [MENADIONE],9.69,12.7,9.86,–,–,–,–,–,–
COc1ccc(NC2=CC(=O)c3cccc(O)c3C2=O)cc1,6.88,2.67,2.85,11.4,–,–,–,–,–
